Holding throughout (set-up): dose 5 mg/kg, dosed compound name [14C]-apixaban, route oral
What all share (settings): in vivo

Data set [1] relates to Lung. The experiment in a line: Biodistribution in male Sprague-Dawley rat lung at 5 mg/kg, po administered as single dose measured after 0.5 hrs. Type of data set: ADME, organism-based. In short, it runs like this:
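[14C]apixaban (1.0 mg/mL, 20 μCi/mL) in 0.5% Tween 80 in Labrafil, given by oral gavage at 100 μCi/kg to male rats (225-252 g) fasted overnight through 4 h post-dose. One rat per time point. Carcasses frozen in hexane/dry ice and cut into 40 µm sagittal sections. QWBA read on phosphor plates against [14C]glucose standards, reported as µg eq/g. LLOQ 0.037 µg eq/g.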

The test system of data set [2] is Rattus norvegicus. Kind of data set: Biodistribution in male Sprague-Dawley rat salivary gland at 5 mg/kg, po administered as single dose measured after 72 hrs. Type of data set: ADME, organism-based. In outline:
(§1)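 Fasted male SD rats (225-252 g) each received one oral gavage dose of [14C]apixaban, 5 mg/kg (100 μCi/kg), in 0.5% Tween 80/Labrafil vehicle. One rat was killed per time point, from 0.5 to 168 h. Frozen carcasses were cut into 40 µm sagittal whole-body sections and read by QWBA phosphor imaging against [14C]glucose calibrants. Results are in µg apixaban eq/g; BLQ <0.037 µg eq/g.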

Data set [3] has as its system Adrenal gland. The experiment in a line: Biodistribution in female Sprague-Dawley rat adrenal gland at 5 mg/kg, po administered as single dose measured after 24 hrs. The data set is classed as ADME, organism-based. In short, it runs like this: (§2)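 Quantitative whole-body autoradiography was run after a single 5 mg/kg (100 μCi/kg) oral gavage to fasted female or pregnant SD rats, one rat per time point. Carcasses were frozen in hexane/dry ice, and 40 µm sagittal sections were dried at −20°C for at least 48 h. Sections were exposed to a phosphor plate alongside [14C]glucose standards (0.001–6.5 µCi/g). Results are µg eq/g, with LLOQ 0.037 µg eq/g.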

Data set [4] relates to Lung. Kind of data set: Biodistribution in female Sprague-Dawley rat lung at 5 mg/kg, po administered as single dose measured after 8 hrs. Type of data set: ADME, organism-based. In outline:
(§3)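 [¹⁴C]Apixaban given by oral gavage at 5 mg/kg (100 μCi/kg) in 0.5% Tween 80 in Labrafil (1.0 mg/mL dosing solution) to rats fasted overnight through 4 h post-dose. One rat per time point; carcass frozen in hexane/dry ice. Quantitative whole-body autoradiography used 40 µm sagittal sections and a phosphor imaging plate calibrated with [¹⁴C]glucose standards (0.001–6.5 μCi/g). Read-out in µg eq apixaban/g; LLOQ 0.037 μg eq/g.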

The subject of data set [5] is Rattus norvegicus. Kind of data set: Biodistribution in female Sprague-Dawley rat salivary gland at 5 mg/kg, po administered as single dose measured after 4 hrs. Type of data set: ADME, organism-based. In short, it runs like this: (§4)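 [14C]apixaban (20 μCi/mL in dosing solution) in 0.5% Tween 80 in Labrafil given by oral gavage to fasted female rats, 206-213 g, at 100 μCi/kg. One rat per time point was euthanized and snap-frozen. Sagittal 40 µm whole-body sections were read by QWBA phosphor imaging against [14C]glucose standards. Results are in µg eq apixaban/g, with LLOQ 0.037 μg eq/g.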

A further data set deals with Brain. The experiment in a line: Biodistribution in male Sprague-Dawley rat brain at 5 mg/kg, po administered as single dose measured after 72 hrs. The data set is classed as ADME, organism-based.
Data set [6] has as its system Harderian gland. The experiment in a line: Biodistribution in male Sprague-Dawley rat harderian gland at 5 mg/kg, po administered as single dose measured after 72 hrs. Type of data set: ADME, organism-based. In outline: as §1
Data set [7] deals with Rattus norvegicus. Kind of data set: Biodistribution in male Sprague-Dawley rat bone marrow at 5 mg/kg, po administered as single dose measured after 1 hr. Type of data set: ADME, organism-based. In outline:
(§5)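 Fasted male rats, 225-252 g, received [14C]apixaban by single oral gavage at 100 μCi/kg in 0.5% Tween 80/Labrafil. One rat was killed per time point and the carcass frozen. Tissue radioactivity was quantified by QWBA (40 µm sagittal sections, phosphor plate, [14C]glucose calibration) as µg eq apixaban/g, with LLOQ 0.037 μg eq/g.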

The test system of data set [8] is Rattus norvegicus. Kind of data set: Biodistribution in male Sprague-Dawley rat brown fat at 5 mg/kg, po administered as single dose measured after 1 hr. The data set is classed as ADME, organism-based, Brown adipose tissue. In short, it runs like this:
as §5

The subject of another data set is Blood. Kind of data set: Biodistribution in male Sprague-Dawley rat blood at 5 mg/kg, po administered as single dose measured after 8 hrs. The data set is classed as ADME, organism-based. In short, it runs like this: as §3
A further data set has as its system Thymus. Kind of data set: Biodistribution in pregnant Sprague-Dawley rat thymus at 5 mg/kg, po administered as single dose measured after 8 hrs. The data set is classed as ADME, organism-based.
Data set [9] concerns Rattus norvegicus. Kind of data set: Biodistribution in fetal blood of pregnant Sprague-Dawley rat at 5 mg/kg, po administered as single dose measured after 8 hrs. Type of data set: ADME, organism-based. In outline:
(§6)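 Pregnant rats, 270-319 g and fasted overnight, received [14C]apixaban by oral gavage at 100 μCi/kg in 0.5% Tween 80/Labrafil. One dam per time point was euthanized and frozen in hexane/dry ice. Fetal tissue radioactivity was measured by QWBA on 40 µm sagittal sections calibrated with [14C]glucose standards. Values are in µg eq/g, with LLOQ 0.037 μg eq/g.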

For data set [10], the system named is Rattus norvegicus. Kind of data set: Biodistribution in fetal blood of pregnant Sprague-Dawley rat at 5 mg/kg, po administered as single dose measured after 24 hrs. Type of data set: ADME, organism-based. In short, it runs like this: as §2
Data set [11] deals with Rattus norvegicus. The experiment in a line: Biodistribution in pregnant Sprague-Dawley rat kidney cortex at 5 mg/kg, po administered as single dose measured after 48 hrs. Type of data set: ADME, organism-based. In outline: (§7)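 Fasted pregnant SD rats (n=6, 270-319 g) each received one oral gavage dose of [14C]apixaban, 5 mg/kg (100 μCi/kg), in 0.5% Tween 80/Labrafil. One rat was killed at each of 0.5, 1, 4, 8, 24 and 48 h. Carcasses were frozen in hexane/dry ice, cut into 40 µm sagittal sections, exposed to phosphor plates and quantified against [14C]glucose standards as µg eq/g. LLOQ was 0.037 µg eq/g.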

The test system of data set [12] is Rattus norvegicus. The experiment in a line: Biodistribution in fetal blood of pregnant Sprague-Dawley rat at 5 mg/kg, po administered as single dose measured after 48 hrs. The data set is classed as ADME, organism-based. In outline:
as §2

The subject of data set [13] is Rattus norvegicus. Kind of data set: Biodistribution in fetal brain of pregnant Sprague-Dawley rat at 5 mg/kg, po administered as single dose measured after 48 hrs. The data set is classed as ADME, organism-based. In outline:
as §2

Data set [14] deals with Lung. Kind of data set: Biodistribution in female Sprague-Dawley rat lung at 5 mg/kg, po administered as single dose measured after 72 hrs. Type of data set: ADME, organism-based. In outline:
as §2

Data set [15] has as its system Rattus norvegicus. Kind of data set: Biodistribution in female Sprague-Dawley rat bone marrow at 5 mg/kg, po administered as single dose measured after 4 hrs. Type of data set: ADME, organism-based. In short, it runs like this:
as §4

The test system of the next data set is Muscle tissue. The experiment in a line: Biodistribution in female Sprague-Dawley rat muscle at 5 mg/kg, po administered as single dose measured after 1 hr. Type of data set: ADME, organism-based. In short, it runs like this: as §3
In data set [16] the test system is Adrenal gland. The experiment in a line: Biodistribution in pregnant Sprague-Dawley rat adrenal gland at 5 mg/kg, po administered as single dose measured after 4 hrs. The data set is classed as ADME, organism-based. In outline: as §7
The nature of data set [17]: AUC (0 to t) in lactating Sprague-Dawley rat milk at 5 mg/kg, po administered as single dose. Type of data set: ADME, organism-based. In outline:
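Fasted lactating SD rats received 5 mg/kg [14C]apixaban orally (formulation 5.0 mg/mL, 20 μCi/mL). Oxytocin was injected subcutaneously 15 min before collection, and 1 mL milk was taken under anesthesia by milking machine. Sampling was predose and at 0.5–24 h, 3 rats per time point. Plasma was obtained at 1300g for 10 min. Duplicate 50–100 µL aliquots were counted by LSC for 10 min. AUC was calculated in WinNonlin.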

The subject of data set [18] is Harderian gland. Kind of data set: Biodistribution in pregnant Sprague-Dawley rat harderian gland at 5 mg/kg, po administered as single dose measured after 0.5 hrs. The data set is classed as ADME, organism-based.
Data set [19] relates to Rattus norvegicus. Kind of data set: Biodistribution in fetal blood of pregnant Sprague-Dawley rat at 5 mg/kg, po administered as single dose measured after 0.5 hrs. Type of data set: ADME, organism-based. In short, it runs like this: as §6

Each structure is given as a SMILES string.

As for `COc1ccc(-n2nc(C(N)=O)c3c2C(=O)N(c2ccc(N4CCCC[14C]4=O)cc2)CC3)cc1`, the Radiolabel recovery in the data set with Lung [1] is 0.57 ugequiv/g; in the data set with Rattus norvegicus [2] it was “Not detected assumed BLQ”; with Adrenal gland [3], “Not detected assumed BLQ”; in the data set with Lung [4], 0.2 ugequiv/g; in the data set on Rattus norvegicus [5], 0.44 ugequiv/g; in the data set on Brain, under 0.037 ugequiv/g. Also, the Radiolabel recovery result in the data set with Harderian gland [6] is given as “Not detected assumed BLQ”; with Rattus norvegicus [7], 0.57 ugequiv/g; with Rattus norvegicus [8], 0.94 ugequiv/g; with Blood it was 0.08 ugequiv/g; in the data set on Thymus it was 0.05 ugequiv/g; with Rattus norvegicus [9] it was 0.07 ugequiv/g. The Radiolabel recovery entry in the data set on Rattus norvegicus [10] is reported as “Not detected assumed BLQ”; with Rattus norvegicus [11] it was “Not detected assumed BLQ”; in the data set with Rattus norvegicus [12], “Not detected assumed BLQ”; in the data set with Rattus norvegicus [13], “Not detected assumed BLQ”; in the data set on Lung [14] it was “Not sampled as not visualised in autoradiograph”; in the data set with Rattus norvegicus [15] it was 0.26 ugequiv/g. Moreover, the Radiolabel recovery with Muscle tissue was 0.27 ugequiv/g; in the data set on Adrenal gland [16], 2.3 ugequiv/g; in the data set with Harderian gland [18], 1 ugequiv/g; in the data set on Rattus norvegicus [19], 0.27 ugequiv/g. Further, in data set [17], the AUCt is listed as 103000 ngequiv.hr/g.

The values above are taken from ChEMBL document CHEMBL3525963, “Tissue distribution and elimination of [14C]apixaban in rats” (Drug Metab Dispos, 2011).
